Assay results gathered from unrelated publications.
Target: SRSF protein kinase 2 (SRPK2, Homo sapiens, UniProt P78362)

| Compound | assay | conditions | remaining binding |
| --- | --- | --- | --- |
| CN(CCCC(F)(F)F)c1nccc(-c2cnn3ncccc23)n1 | binding | 1 µM | 100% |
| CN(C)C(=O)Cn1cc(-c2nc(C3(c4ccc(-c5cnc(N)nc5)cc4)CC3)no2)cn1 | cell-free assay, competition with immobilised ligand | 1 µM | 91% |
| COc1ncc2cc3ccccc3nc2c1C#N | cell-free assay, competition with immobilised ligand | 5 µM | 100% |
| O=C(c1ccc(Nc2ncc(Cl)c(-c3ccc(Cl)s3)n2)cc1)N1CCC(N2CCCC2)CC1 | binding, competition with immobilised ligand | 1 µM | 89% |
| c1cncc(-c2cccc(Nc3nccc(NC4CCCCC4)n3)c2)c1 | binding, competition with immobilised ligand | 10 µM | 100% |
| Cc1cnn2ncc(-c3ccnc(N(C)C)n3)c2c1 | binding | 1 µM | 100% |
| CNC(=O)[C@@H]1CC[C@@H](n2c(-c3ccc4cnccc4c3)nc3ccc(C(=O)NCc4cccc(C(N)=O)c4)cc32)C1 | binding, competition with immobilised ligand | 1 µM | 100% |
| O=C(NCCCN1CCOCC1)c1ccc(Nc2nccc(-c3cc4ccccc4s3)n2)cc1 | binding, competition with immobilised ligand | 1 µM | 99% |
| COc1ccnn2ncc(-c3ccnc(N(C)C)n3)c12 | binding | 1 µM | 100% |
| Cc1c(NC(=O)c2cc(C(N)=O)nc3cc(F)ccc23)c(C(F)(F)F)nn1Cc1ccc(C(C)(C)C)cc1 | cell-free assay, competition with immobilised ligand | 1 µM | 97% |
| FC(F)(F)Oc1cccc(-c2cnc3ccc(-c4ccncc4)nn23)c1 | binding, competition with immobilised ligand | 5 µM | 66% |
| C[C@@H]1CN(c2cc(-c3nn(C)c4ccc(OC5(C)CC5)cc34)ncn2)C[C@H](C)O1 | cell-free assay, competition with immobilised ligand | 1 µM | 88% |
| Cc1cnc(Nc2ccc(C(=O)N3CCC(N4CCCC4)CC3)cc2)nc1-c1cc2ccccc2s1 | binding, competition with immobilised ligand | 1 µM | 100% |
| CC1CCCN1c1nccc(-c2cnn3ncccc23)n1 (stereo not drawn) | binding | 1 µM | 100% |
| CCOC(=O)c1cc2cc(-c3cc(C(=O)NCc4ccc(C(=O)O)cc4)nn3C)ccc2[nH]1 | cell-free assay, competition with immobilised ligand | 0.1 µM | 100% |
| C[C@@H](c1ccc(-n2cnc3c(N)ncnc32)cc1)N1CCc2nn(C)c(Cc3ccccc3)c2C1=O | binding, competition with immobilised ligand | 0.1 µM | 83% |
| C[C@H]1CCN(c2nccc(-c3cnn4ncccc34)n2)C1 | binding | 1 µM | 93% |
| CS(=O)(=O)N1CCCC(NC(=O)[C@H](CCC2CCCCC2)NC(=O)c2ccc(CNC(=O)c3cnc4ccccn34)cc2)C1 (stereo partly drawn) | cell-free assay, competition with immobilised ligand | 0.1 µM | 83% |
| O=C(NCC1CCOCC1)c1n[nH]cc1NC(=O)c1c(F)cccc1F | binding, competition with immobilised ligand | 1 µM | 84% |
| O=C1NC(c2ccccn2)Sc2ccccc21 (stereo not drawn) | cell-free assay, competition with immobilised ligand | 1 µM | 100% |
| N[C@H]1CCN(c2nccc(-c3cnn4ncccc34)n2)C1 | binding | 1 µM | 62% |
